# Many of the other results were omitted from the sample, so hits are more common in it than they were.
# PostGolgi yeast = phenotypic screen on post-Golgi transport, primary screen; post-Golgi transport phenotypic cell assay; inhibition, % at 10 µM; 98,000 compounds, 0.9% hits; AID 739, 2007;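 also: yeast cells grown in 1536-well plates; yeast grown about 18 h at 30C before absorbance read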
# Yeast growth inh = growth inhibitors of yeast BB579 in restrictive medium, primary screen, yeast lifespan-shortening project, S. cerevisiae; inhibition, % at 10 µM; 140,000 compounds, 0.51% hits; OD615, 48 h;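 active = inhibition above a set limit, 3 SD over the mean compound inhibition, cut at about 44% in these data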
#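 Test system: DeaD yeast strain BB579 / Buffer or medium: restrictive glucose-based CSMM-D medium / Doses: single 10 µM dose / Schedule: 4 h cell preincubation, 48 h compound exposure, 30 °C humidified / Technique: culture absorbance at 615 nm / Controls: amphotericin B positive control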
# Yeast life ext = compounds extending yeast replicative lifespan, primary screen, S. cerevisiae, OD615. inhibition of the nicotinamide effect, % at 10 µM. S. cerevisiae growth with nicotinamide; deaD strain in restrictive glucose medium. 130,000 compounds, 0.68% hits;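 active = inhibition above a set limit, placed 3 SD over the median of all compounds, cut at about 26% in these data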;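 also: 0% = nicotinamide-treated wells and 100% = cells grown without nicotinamide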
#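 Test system: DeaD-strain S. cerevisiae / Buffer or medium: restrictive glucose medium / Also added: nicotinamide 1.5 mM / Doses: one concentration, 10 µM, DMSO 0.25% / Schedule: 48 h at 30 °C / Signal: OD615 measurement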
# PostGolgi ctrl = growth inhibition of yeast control strain, primary screen, counter-screen for post-Golgi transport modulator project; 98,000 compounds, 5% hits; inhibition, % at 10 µM; efflux-deficient yeast background strain, growth absorbance A615, 16 h; AID 738, 2007
# * marks the source's active call; other numbers are inactive results; nt = not tested or not shown. Rule as the data show it, unless noted: active = inhibition above about 30%; inactive = the rest.
SMILES,PostGolgi yeast,Yeast growth inh,Yeast life ext,PostGolgi ctrl
C/C(=N/NC(=O)c1ccc(Br)o1)C(C)C,nt,-24,6,nt
CCCCCCCCC[n+]1cccc2c3ccccc3ccc21,11,31,-20,98*
CC(=O)Nc1ccc(Sc2ncnc3scc(-c4ccccc4)c23)cc1,nt,-9,1,nt
O=c1c2cc3c(cc2[nH]c(=S)n1CCN1CCOCC1)OCO3,-1,-28,-21,36*
O=C1c2cccc3c(Cl)ccc(c23)C(=O)N1O,4,82*,-10,34*
COc1cc(/C=N/NC(N)=S)cc(Br)c1OCc1ccccc1F,nt,-5,-4,nt
COc1cc(-c2nnc3sc(-c4ccco4)nn23)cc(OC)c1OC,-2,-55,-12,11
Cc1ccc(CSc2nc3c(c(N(C)C)n2)CCCC3)cc1,-15,-6,-24,41*
COc1cccc(-c2nc(N3CCC(C)CC3)c3ccccc3n2)c1O,0,-17,-6,72*
O=C(O)c1sc2cc(C(F)(F)F)cnc2c1-c1ccccc1,-7,-15,-1,-12
Cc1cc(C)c2[nH]c(=O)c(CN(Cc3cccs3)C(=S)NCc3ccco3)cc2c1,nt,-7,3,nt
O=C(N/N=C/c1ccc2c(c1)OCO2)C(O)c1ccccc1 (centres undefined),nt,-13,9,nt
Cc1cc(C)nc(N2CCCC(C(=O)Nc3nc4ccc(S(C)(=O)=O)cc4s3)C2)n1 (centres undefined),-3,-46,-11,34*
Cc1nn(-c2ccccc2)c(C)c1/C=N/NC(=O)CSc1nnc(SCc2ccc(Cl)cc2)s1,nt,-29,-3,nt
CC(C)c1ccc(C(=O)N(c2ccccn2)C(C)c2ccco2)cc1 (centres undefined),4,-26,6,5
Cc1ccc(-n2nnnc2SCc2nnc(-c3ccccc3Br)o2)cc1,-5,-91,-10,56*
CCc1ccc(C2NC(=S)NC3=C2C(=O)N(c2ccccc2OC)C(c2ccc(CC)cc2)N3)cc1 (centres undefined),-2,53*,-18,2
CCCCCCC1C(C#N)=C(N)OC2=C1C(=O)CC(C)(C)C2 (centres undefined),1,-19,40*,20
CCCCNc1nc2ccccc2[nH]1,10,-38,-8,-2
O=C(Nc1ccc(C(F)(F)F)cc1Cl)c1ccc(Cn2cc(Br)cn2)o1,-1,-32,-27,39*
CCOC(=O)c1c(NC(=O)Cc2cccs2)sc2c1CCCC2,0,-29,-13,37*
COc1cc(NS(=O)(=O)c2ccc(C)c(C)c2)c(OC)cc1Cl,-7,-16,-3,47*
CC(C)CCN(C(=O)CNC(=O)c1ccco1)C(C(=O)NC1CCCCC1)c1ccco1 (centres undefined),12,-34,-10,16
O=S(=O)(Nc1nc2ccccc2nc1Nc1ccc(N2CCOCC2)cc1)c1cc(Cl)ccc1Cl,nt,-27,3,nt
COc1ccc(-c2nc(-n3c(C)c(C(C)=O)c(C(C)=O)c3C)sc2C)cc1,-2,-35,4,24
SMILES,PostGolgi yeast,Yeast growth inh,Yeast life ext,PostGolgi ctrl
Cc1cn(S(=O)(=O)c2ccc(Br)c3ccccc23)cn1,-3,-45,-15,5
CC(C)Sc1nc2c(c(=O)n(C)c(=O)n2C)n1Cc1ccc(Cl)cc1,-4,-19,9,77*
CCOc1cc(C(=O)NCCCn2ccnc2)cc(OCC)c1OCC,nt,11,2,nt
COc1ccc(-c2cc(C3CCN(c4cc(Cl)nc(N)n4)CC3)[nH]n2)cc1,-5,-95,-11,42*
CCOC(=O)N1CCN(C(=O)CSCC(=O)Nc2nc(-c3cccs3)cs2)CC1,nt,-51,nt,nt
COc1ccc(-c2nnc(SC(C)C(=O)Nc3c(C)n(C)n(-c4ccccc4)c3=O)o2)cc1 (centres undefined),-5,5,2,-1
Cc1ccccc1N1CCN(Cc2c(C#N)c3ccccc3n2C)CC1,2,-19,-12,14
CN1/C(=C/C2CC(=O)NC2=O)C(C)(C)c2ccccc21 (centres undefined),45*,-29,4,0
CC(=O)Nc1ccc(C(=O)CSc2nnc(-c3ccc(O)cc3)n2CC2CCCO2)cc1 (centres undefined),-4,-23,64*,11
CC(/C=C1\SC(=O)N(CC(=O)Nc2ccc(O)cc2)C1=O)=C\c1ccccc1,nt,-46,-1,nt
Oc1ccccc1-c1nc(N2CCCC2)c2ccccc2n1,0,-37,-17,22
COc1ccc(C2=NC(C(F)(F)F)(C(F)(F)F)c3c(n(C)c(=O)n(C)c3=O)N2)cc1,92*,9,-15,9
Cc1ccc(S(=O)(=O)Nc2nc(C)c(NC(=O)OCCCl)s2)cc1,15,-48,18,15
O=C(COC(=O)CCC(=O)c1cccs1)Nc1ccc(S(=O)(=O)N2CCOCC2)cc1,-5,-68,-10,41*
O=C(CN1C(=O)C2C3C=CC(C3)C2C1=O)Nc1ccc(S(=O)(=O)N2CCCCC2)cc1 (centres undefined),nt,-52,-1,nt
CCC(=O)N1CCN(c2ccc(Cl)cc2NC(=O)c2ccc3c(c2)OCCO3)CC1,-2,-58,-12,47*
Cn1c2ccccc2c(=O)n2c(=O)c3ccccc3cc12,-1,47*,-7,-2
Cc1noc(C)c1C(=O)OCC(=O)Nc1cc(Cl)ccc1Oc1ccccc1,1,-65,-1,38*
CCOC(=O)CNC(=O)CN1CCCN(S(=O)(=O)c2ccc(Br)s2)CC1,-1,-31,-33,9
COc1ccc(C)cc1NC(=O)CN1CCN(S(=O)(=O)c2ccc(C(C)C)cc2)CC1,-5,-51,-9,17
O=C(COC(=O)C1CCN(S(=O)(=O)c2ccccc2)CC1)NC(=O)c1ccc(OC(F)F)cc1,nt,-25,0,nt
CCCC(C(=O)O)N1C(=O)/C(=C/c2cccn2C)SC1=S (centres undefined),nt,-26,27*,nt
N#Cc1cc2sc3nnc(-c4ccncc4)n3c2cc1C#N,6,14,-18,37*
c1ccc2c(c1)ncn2CCC1CCCCC1,-1,-30,17,80*
Cn1c(SCc2ccccc2)nnc1-c1ccc2c(c1)OCO2,5,16,-10,20
SMILES,PostGolgi yeast,Yeast growth inh,Yeast life ext,PostGolgi ctrl
CC1(C)Oc2ccc(C(=O)NC3CCCC3)cc2N(CC(=O)NC2CCCCC2)C1=O,-1,-40,-15,0
Cc1ccc2cc(C)c(SCC#N)nc2c1,31*,-70,-8,16
Cc1ccc(N=c2ssnc2Cl)cc1,-6,20,-7,-10
CCCn1nnc(NC(=O)c2ccc(-c3ccccc3)cc2)n1,-1,-36,-16,6
O=C(Cn1cccc1C(=O)c1ccccc1)NCc1ccccn1,-1,-28,-5,5
C=CCCCCCCCCc1nc(=S)[nH][nH]1,9,-2,-8,67*
CC1CC(C)(C)CC2(C1)NC(=O)N(CC(=O)NC1CCCc3ccccc31)C2=O (centres undefined),nt,-24,2,nt
C/C=C/Cn1c(SCc2ccc(Cl)cc2)nc2c1c(=O)[nH]c(=O)n2C,8,-80,-8,43*
Cc1cccc(Oc2nc(CN3CCOCC3)nc3sc4c(c23)CCCC4)c1,nt,-28,33*,nt
FC(F)Oc1ccc(/C=N/c2c(-c3ccc(OC(F)F)cc3)nc3n2CCS3)cc1,nt,-50,nt,nt
O=C(Nc1ccccc1Br)C1CCN(C(=O)Cc2ccccc2)CC1,nt,9,8,nt

# Assay outcomes deposited in PubChem by SRMLSC.
